PLC-gamma1 inh: inhibitors of human phospholipase C gamma1; inhibition, % at 12.2 µM; 370,000 compounds, 0.84% hits; P19174; purified PLC-gamma1, fluorogenic substrate, fluorescence
ADAM17 inh: inhibitors of human ADAM17. P78536. recombinant ADAM17, EDANS/DABCYL FRET peptide cleavage. inhibition, % at 6.95 µM. 370,000 compounds, 0.83% hits. AID 720648;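 active = inhibition above the mean of compounds lying between control limits plus 3 SD, set per campaign, cut at about 8.5% in these data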;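 also: 0% = DMSO-only wells as the low control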
Target sequence (P78536 215-824 limits assumed): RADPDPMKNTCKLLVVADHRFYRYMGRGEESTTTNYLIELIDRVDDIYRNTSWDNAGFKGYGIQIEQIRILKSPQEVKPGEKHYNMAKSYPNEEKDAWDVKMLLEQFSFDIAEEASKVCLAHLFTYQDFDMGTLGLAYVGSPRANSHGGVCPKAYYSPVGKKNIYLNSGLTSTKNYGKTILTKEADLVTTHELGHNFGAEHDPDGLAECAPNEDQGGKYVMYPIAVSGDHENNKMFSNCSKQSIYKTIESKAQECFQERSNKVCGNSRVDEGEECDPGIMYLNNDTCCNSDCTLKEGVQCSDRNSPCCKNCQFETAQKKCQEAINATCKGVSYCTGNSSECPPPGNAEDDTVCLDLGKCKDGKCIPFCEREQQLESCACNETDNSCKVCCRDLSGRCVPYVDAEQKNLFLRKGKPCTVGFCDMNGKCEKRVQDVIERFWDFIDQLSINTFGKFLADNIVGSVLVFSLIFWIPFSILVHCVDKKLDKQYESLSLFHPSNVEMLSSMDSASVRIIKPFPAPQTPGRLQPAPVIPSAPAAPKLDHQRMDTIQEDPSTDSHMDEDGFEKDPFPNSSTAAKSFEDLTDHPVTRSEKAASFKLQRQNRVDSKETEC
Tn6 DDE FP: DD(E)-Tn6 binding inhibition, primary FP screen; P02675; Fibrin DD(E) TRITC-Tn6 fluorescence polarization displacement; inhibition, % at 8.3 µM; 370,000 compounds, 0.21% hits;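 active = inhibition above a per-campaign cutoff: mean of compounds within control limits plus 3 SD, cut at about 15% in these data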;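 also: 0% = median of all compound wells on the plate and 100% = blocking peptide control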
ADAM10 inh: inhibitors of human ADAM10 | 370,000 compounds, 0.62% hits | O14672 | recombinant ADAM10, EDANS/DABCYL FRET peptide cleavage, 3 h | AID 720582 | inhibition, % at 7 µM;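 active = inhibition above a per-campaign cutoff equal to the mean of compounds falling between control-based bounds plus 3 SD, cut at about 20% in these data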;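 also: 0% = DMSO wells while the 100% control is not disclosed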
Tn7 DDE FP: disrupts Tn7 cyclic peptide binding to fibrin D-Dimer-E complex. inhibition, % at 8.3 µM. AID 720508. 370,000 compounds, 0.13% hits. FP displacement of FITC-Tn7 peptide from fibrin DD(E); 0% = median of compound wells per plate. P02675;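 active = inhibition above the mean of compounds falling within the control limits plus 3 SD of them, cut at about 14% in these data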;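 also: 0% = plate median of compound wells and 100% = 10 µM Aha-Tn7 peptide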
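Test system: human clot-derived fibrin DD(E) complex / Quantity: 2 µM final DD(E) protein / Incubation: 10 min plus 3 h, room temperature / Measured by: fluorescence polarization / Benchmarks: high control of 10 µM Aha-Tn7 peptide / Replicates: singlicate testing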
PLC-beta3 inh: blocks human PLC-beta3 enzyme activity; Q01970; AID 720704; 370,000 compounds, 0.18% hits; inhibition, % at 12.2 µM; Purified PLC-beta3, fluorogenic substrate, fluorescence; in the data active = inhibition above about 11%;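 also: 0% = median of compound wells on plate and 100% = full blocker control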
PLCg1 ctr: counter-screen for PLC-beta3 inhibitors: inhibitors of human PLC-gamma1. inhibition, % at 12.3 µM. shares compounds with PLC-gamma1 inh. AID 743258. 3,300 compounds, 3.1% hits. purified PLC-gamma1, fluorogenic substrate, fluorescence
PLCbeta3 conf: human PLC-beta3 inhibition, confirmation; purified PLC-beta3, fluorogenic substrate fluorescence; inhibition, % at 12.3 µM; 3,300 compounds, 1% hits; shares compounds with PLC-gamma1 inh; in the data active = inhibition above about 11%
* marks the source's active call; other numbers are inactive results; / = no result shown. Most compounds without a hit are left out; they make up all but 2.3% or so of the library. Rule as the data show it, unless noted: active = inhibition above about 9.5%; inactive = the rest.

SMILES	PLC-gamma1 inh	ADAM17 inh	Tn6 DDE FP	ADAM10 inh	Tn7 DDE FP	PLC-beta3 inh	PLCg1 ctr	PLCbeta3 conf
O=C(c1ccccc1)N1CCN=C1SCc1ccc([N+](=O)[O-])cc1	9.6*	3	1	2	6	-3	-3	0
CN(C)S(=O)(=O)c1ccc(C(=O)Nc2nnc(Cc3ccccc3)s2)cc1	9	1	-2	9	-1	11*	-4	-13
CN(C)CCCN1C(=O)c2cccc3c(Br)ccc(c23)C1=O	-68	-27	-7	-73	-3	-75	/	/
COc1ccc2nc(NC(=O)C3CCCN(S(=O)(=O)c4cccc5nonc45)C3)sc2c1 (centres undefined)	10*	-3	0	1	-2	-3	0	-9
Cc1ccc2cc(CCNC(=O)c3cccc([N+](=O)[O-])c3)c(=O)[nH]c2c1C	10*	1	-4	-12	-3	-1	3	1
NS(=O)(=O)c1ccc(S(=O)(=O)N2CCCC2)cc1	2	-4	-1	-5	-3	1	/	/
CCOC(=O)C1NC(=O)CC1c1ccccc1 (centres undefined)	11*	-1	-14	-3	2	8	7	3
C[C@H]1[C@@H](OC(=O)Oc2ccc([N+](=O)[O-])cc2)CC[C@@]23CCCN2C(=O)CCC[C@@H]13	3	-5	-2	-5	-4	0	/	/
CN1C(=O)[C@@](O)(c2cn(C)c3ccccc23)c2cc(F)ccc21	3	3	1	7	0	12*	-6	-3
CC(=O)Nc1cc(S(=O)(=O)Nc2ccccc2C)c(C)cc1C	9.8*	4	-1	10	-9	6	-2	3
O=c1c2ccc(F)cc2nc2sc(Nc3ccc4c(c3)CCC4)nn12	-1	-7	-2	-8	8	-3	/	/
O=C(/C=C/c1ccccc1Cl)c1ccccc(=O)c1O	-9	-1	-1	-9	5	-12	/	/
Cc1ccc(S(=O)(=O)N2Cc3ccccc3CC2C(=O)Nn2cnnc2)cc1 (centres undefined)	0	-3	-11	-1	-2	0	/	/
O=C(NCc1cccs1)C1CCC(CNS(=O)(=O)c2ccccc2)CC1 (centres undefined)	12*	8	0	9	-3	5	4	5
CCN1CCN(S(=O)(=O)c2cccc3nsnc23)CC1	5	3	4	1	0	13*	-3	2
O=C(OC12CCCN(C1)/C(=C/c1cccc(Cl)c1)C2)c1ccc(F)cc1 (centres undefined)	2	4	2	2	-1	-3	/	/
COC1CCCCC1Nc1cc(C)ccc1C (centres undefined)	9.5*	0	4	4	-3	4	-1	-1
CCC(C)n1c(SCC(=O)NCc2ccco2)nnc1-c1cccc(S(=O)(=O)N2CCOCC2)c1 (centres undefined)	12*	3	9	0	-9	3	-8	-6
COCC(=O)N1CCCC(CNS(=O)(=O)c2ccc(OC)cc2)C1 (centres undefined)	14*	6	-9	5	-7	5	-5	-6
COC(=O)C1=C(C)N(Cc2cccc(C(F)(F)F)c2)C(=NCc2ccc(C(F)(F)F)cc2)NC1c1ccc(C(F)(F)F)cc1 (centres undefined)	13*	5	-7	10	-6	8	5	5
CS(=O)(=O)N1CCN(c2ccccc2[N+](=O)[O-])CC1	15*	3	-1	-4	-14	6	-4	-1
COc1ccc(C(=O)N(C)[C@H]2C[C@H]3c4[nH]c5cccc(-c6ccccc6)c5c4CCN3C[C@H]2[C@H](C)O)cc1	-261	-57	-11	-216	0	-272	/	/
O=C(CSc1n[nH]c(=O)n1C1CC1)Nc1ccccc1	3	-2	-10	0	4	-4	/	/
C=CCC[C@@H](Cc1ccc(F)cc1)C(=O)OC[C@H](Cc1c[nH]c2ccccc12)NC(=O)[C@@H](CC=C)CC(=O)N[C@@H](CO)Cc1ccccc1	10*	8	-4	16	-3	6	-7	-4
Cc1cc(N2CCN(C(=O)Oc3ccc(-c4ccccc4)cc3)CC2)c2ccccc2n1	-2	-3	-9	-5	2	-3	/	/
SMILES	PLC-gamma1 inh	ADAM17 inh	Tn6 DDE FP	ADAM10 inh	Tn7 DDE FP	PLC-beta3 inh	PLCg1 ctr	PLCbeta3 conf
C[C@@H]1CCN(C2CC2)S(=O)(=O)c2ccc(N3CC[C@H](O)C3)cc2O1	2	1	6	0	-5	-1	/	/
Cc1cccc(NC2=C(Cl)C(=O)OC2OC(C)C)c1 (centres undefined)	10*	8	-6	5	3	7	6	1
Cc1ccc(NC2=C(Cl)C(=O)OC2OC(C)C)cc1 (centres undefined)	4	2	-2	5	-1	3	/	/
O=C(CCC(=O)N1CCCc2ccccc21)N1CCN(S(=O)(=O)c2ccccc2)CC1	11*	1	-7	13	-4	10	-6	-4
Cc1ccccc1Cn1c(=O)c2c(nc3n2CCN3Cc2ccco2)n(C)c1=O	11*	0	3	0	5	7	-3	1
CC1CCC(NC(=O)CN2C(=O)c3ccccc3S2(=O)=O)CC1 (centres undefined)	12*	8	-6	10	1	-1	-2	1
COC(=O)CCCn1cc(CN2CC=CS2(=O)=O)nn1	-2	-5	-1	-7	2	0	/	/
CCOC(=O)[C@@]12CCC3=C1N(CCC3)C(=O)[C@H](CC(=O)N1CCSCC1)C2	0	-4	7	-5	2	2	/	/
O=C(CCn1nc(-c2ccccc2)ccc1=O)N1CCN(c2ccccc2)CC1	-1	-4	8	-4	5	1	/	/
CCN(CC)C(=O)Oc1ccc(Br)cc1C(=O)Nc1ccc(F)cc1F	9.7*	2	2	6	-4	1	0	-6
O=c1cc2oc3cc(O)c(O)cc3c(-c3ccccc3[N+](=O)[O-])c-2cc1O	13*	3	-3	6	3	9	17*	9
COc1ccc(NC(=O)C(Cl)=C(Cl)Cl)cn1	0	0	2	-2	0	3	/	/
COc1cc(S(=O)(=O)N2CCC(O)(c3cccc(C(F)(F)F)c3)CC2)ccc1-n1cnnn1	1	0	0	2	5	0	/	/
O=C(Nc1ccc(OC(F)(F)F)cc1)Nc1c(-c2ccc(C(F)(F)F)cc2)nc2ncccn12	-5	1	2	-4	0	-11	/	/
O=C(Cn1nc(-c2ccccc2)c2ccccc21)Oc1ccccc1	13*	7	0	6	-9	2	-4	-3
COC(=O)C1CCCN1C(=O)COc1ccc(Br)cc1Cl (centres undefined)	14*	2	-8	7	-11	8	-8	-118
